The source of these data is ChEMBL document CHEMBL3272167, “Antimalarials. 3. 1,2,4-Triazines” (J Med Chem, 1976).

Each structure is given as a SMILES string. Calls of active or inactive are those of the source. No cut-off for these calls is given here.

Data set [1] relates to Mus musculus. In words: Toxicity in trophozoite Plasmodium berghei infected in sc dosed mouse administered as single dose 72 hrs after parasite infection. It is filed as organism-based. The note with it: in vivo. The method, boiled down: (§1)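 Mice were infected with P. berghei trophozoites and given one subcutaneous dose of test compound 72 h later, up to a maximum of 640 mg/kg. Mean survival time of treated mice was compared with untreated controls. A 2.5-day prolongation counted as significant, and activity required a mean survival of at least 12 days. Cure meant 60-day survival without parasitemia.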

For data set [2], the system named is Plasmodium berghei. The experiment in a line: Antimalarial activity against trophozoite Plasmodium berghei infected in mouse assessed as increase in mean survival time administered as single dose 72 hrs after parasite infection. Type of data set: functional, organism-based. The method in brief: as §1
The test system of data set [3] is Plasmodium berghei. The experiment in a line: Antimalarial activity against trophozoite Plasmodium berghei infected in mouse assessed as increase in mean survival time at 640 mg/kg, sc administered as single dose 72 hrs after parasite infection. Type of data set: functional. As to conditions: route subcutaneous. The method, boiled down: (§2)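 Mice were infected with P. berghei trophozoites and given one subcutaneous dose of test compound 72 h later. The read-out was the increase in mean survival time of treated over control animals (MSTT vs MSTC); prolongation of 2.5 days was taken as significant, and a 12-day minimum mean survival was required for activity. Survivors at 60 days without parasitemia counted as cured. The maximum dose was 640 mg/kg.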

Data set [4] relates to Plasmodium berghei. The experiment in a line: Antimalarial activity against trophozoite Plasmodium berghei infected in mouse assessed as increase in mean survival time at 320 mg/kg, sc administered as single dose 72 hrs after parasite infection. Type of data set: functional. The note with it: route subcutaneous. The method, boiled down:
as §2

For data set [5], the system named is Mus musculus. The experiment in a line: Toxicity in trophozoite Plasmodium berghei infected in mouse at 640 mg/kg, sc administered as single dose 72 hrs after parasite infection. Type of data set: organism-based. On the set-up: dose 640 mg/kg, route subcutaneous. As to conditions: in vivo. The method, boiled down:
as §1

Data set [6] relates to Plasmodium berghei. In words: Antimalarial activity against trophozoite Plasmodium berghei infected in mouse assessed as increase in mean survival time at 160 mg/kg, sc administered as single dose 72 hrs after parasite infection. It is filed as functional. The note with it: route subcutaneous. The method in brief: as §2
For data set [7], the system named is Plasmodium berghei. In words: Antimalarial activity against trophozoite Plasmodium berghei infected in mouse assessed as increase in mean survival time at 80 mg/kg, sc administered as single dose 72 hrs after parasite infection. It is filed as functional. As to conditions: route subcutaneous. The method in brief: as §2
Data set [8] relates to Plasmodium berghei. In words: Antimalarial activity against trophozoite Plasmodium berghei infected in mouse assessed as increase in mean survival time at 40 mg/kg, sc administered as single dose 72 hrs after parasite infection. Type of data set: functional. As to conditions: route subcutaneous. The method, boiled down:
as §2

Data set [9] deals with Plasmodium berghei. The experiment in a line: Antimalarial activity against trophozoite Plasmodium berghei infected in mouse assessed as increase in mean survival time at 20 mg/kg, sc administered as single dose 72 hrs after parasite infection. Type of data set: functional. The note with it: route subcutaneous. The method in brief: as §2
In data set [10] the test system is Plasmodium berghei. In words: Antimalarial activity against trophozoite Plasmodium berghei infected in mouse assessed as increase in mean survival time at 10 mg/kg, sc administered as single dose 72 hrs after parasite infection. It is filed as functional. The note with it: route subcutaneous. The method, boiled down:
as §2

In data set [11] the test system is Gallus gallus (chicken). The experiment in a line: Toxicity in Plasmodium gallinaceum infected in chick at 480 mg/kg, sc administered as single dose 72 hrs after parasite infection. As to conditions: in vivo.
Data set [12] relates to Plasmodium gallinaceum. The experiment in a line: Antimalarial activity against Plasmodium gallinaceum infected in chick assessed as increase in mean survival time at 640 mg/kg, sc administered as single dose 72 hrs after parasite infection. As to conditions: route subcutaneous.
The subject of data set [13] is Plasmodium gallinaceum. In words: Antimalarial activity against Plasmodium gallinaceum infected in chick assessed as increase in mean survival time at 480 mg/kg, sc administered as single dose 72 hrs after parasite infection. As to conditions: route subcutaneous.
For data set [14], the system named is Plasmodium gallinaceum. The experiment in a line: Antimalarial activity against Plasmodium gallinaceum infected in chick assessed as increase in mean survival time at 240 mg/kg, sc administered as single dose 72 hrs after parasite infection. The note with it: route subcutaneous.
Data set [15] deals with Plasmodium gallinaceum. The experiment in a line: Antimalarial activity against Plasmodium gallinaceum infected in chick assessed as increase in mean survival time at 80 mg/kg, sc administered as single dose 72 hrs after parasite infection. As to conditions: route subcutaneous.
Data set [16] deals with Plasmodium gallinaceum. In words: Antimalarial activity against Plasmodium gallinaceum infected in chick assessed as increase in mean survival time at 320 mg/kg, sc administered as single dose 72 hrs after parasite infection. The note with it: route subcutaneous.
Data set [17] relates to Plasmodium gallinaceum. The experiment in a line: Antimalarial activity against Plasmodium gallinaceum infected in chick assessed as increase in mean survival time at 160 mg/kg, sc administered as single dose 72 hrs after parasite infection. The note with it: route subcutaneous.
Data set [18] relates to Gallus gallus (chicken). In words: Toxicity in Plasmodium gallinaceum infected in chick at 640 mg/kg, sc administered as single dose 72 hrs after parasite infection. As to conditions: in vivo.

Turning to `CSc1nnc(C)c(SC)n1`, in the data set with Mus musculus [1], the Activity result is recorded as “Toxic”.

As to `Cc1ccc(S(=O)(=O)NC(=O)Nc2nnc(-c3ccc4c(c3)OCO4)c(N)n2)cc1`, the result in the data set on Plasmodium berghei [2] was inactive.

Take `Cc1nnc(N)nc1C`: the MST in the data set with Plasmodium berghei [3] was found to be 4.2 days. In addition, the outcome in the data set on Plasmodium berghei [2] was inactive.

For the compound `Nc1nnc(-c2ccc(C(F)(F)F)cc2)c(N)n1`, the T/C in the data set with Plasmodium berghei [4] is on record as 0; in the data set on Plasmodium berghei [3], 0; with Plasmodium berghei [6], 0; with Plasmodium berghei [7], 0; in the data set with Plasmodium berghei [8], 12.8; with Plasmodium berghei [9], 12.8. The T/C with Plasmodium berghei [10] was found to be 6.8; with Plasmodium gallinaceum [12], 9.9; with Plasmodium gallinaceum [13] it was 9.9; with Plasmodium gallinaceum [14] it was 6.4. Besides, the Activity result in the data set with Mus musculus [5] and in the data set on Gallus gallus (chicken) [11] was “Toxic” throughout.

With `Cc1ccc(-c2nnc(N)nc2N)cc1Cl`, the T/C in the data set with Plasmodium berghei [3] is recorded as 9.9.

Take `Nc1nnc(-c2ccccc2)c(-c2ccccc2)n1`: the Activity entry in the data set with Mus musculus [1] is given as “Toxic”.

With `N#C/C(=N/NC(=N)N)c1cccs1.O=[N+]([O-])O`, the Activity result in the data set on Mus musculus [1] is recorded as “Toxic”.

With `Nc1nnc(-c2ccc3c(c2)OCO3)c(N)n1`, the T/C in the data set with Plasmodium berghei [4] worked out at 12.2; in the data set on Plasmodium berghei [3], 15.4; with Plasmodium berghei [6], 7.1; with Plasmodium gallinaceum [15], 1.7; in the data set with Plasmodium gallinaceum [16], 3.2; with Plasmodium gallinaceum [17], 3.2.

For `CS(=O)(=O)c1ccc(-c2nnc(N)nc2N)cc1`, the Activity entry in the data set with Mus musculus [1] is on record as “Toxic”.

For `COc1ccc(-c2nnc(NC(=O)Nc3ccccc3)nc2N)cc1OC`, in the data set on Plasmodium berghei [2], the result was inactive.

For `Cc1nnc(S)nc1S`, the Activity result in the data set with Mus musculus [1] and with Gallus gallus (chicken) [18] was “Toxic” each time. Also, the T/C in the data set on Plasmodium gallinaceum [12] is recorded as 4.4.

Regarding `CN(C)/C=N/c1nnc(-c2ccc3c(c2)OCO3)c(/N=C/N(C)C)n1`, in the data set with Plasmodium berghei [3], the MST came out at 5.9 days. Besides, the result with Plasmodium berghei [2] was inactive. For the same compound, the T/C with Plasmodium gallinaceum [13] turned out to be 1.5.

As to `COc1ccc(-c2nnc(N)nc2N)cc1OC`, the MST with Plasmodium berghei [4] was determined as 10.1 days; in the data set on Plasmodium berghei [3], 11.7 days. The T/C in the data set on Plasmodium gallinaceum [16] was 7.

`COc1ccc(-c2nnc(/N=C/N(C)C)nc2/N=C/N(C)C)cc1OC`: in the data set with Plasmodium berghei [2], the outcome was inactive.

In the case of `Cc1ccc(-c2nnc(N)nc2N)cc1C`, in the data set on Plasmodium berghei [3], the MST was 4.9 days.

`Nc1nnc(-c2cccc(C(F)(F)F)c2)c(N)n1`: in the data set on Plasmodium berghei [3], the MST was found to be 4.6 days. Also, the T/C with Plasmodium gallinaceum [14] is recorded as 2.2; in the data set with Plasmodium gallinaceum [16], 1.5.

For `Cc1n[nH]c(=S)[nH]c1=O`, the Activity entry with Mus musculus [1] is on record as “Toxic”.
